In ChEMBL document CHEMBL1212819, “Heteroadamantyl cannabinoids” (J Med Chem, 2010) one finds Ki data, which are given here for 17 molecules.

Usually Ki stands for a dissociation constant, usually derived from enzyme kinetics or from competition with a known ligand.

Experiment [1] deals with Cannabinoid receptor 2 (Homo sapiens, UniProt P34972). In words: Displacement of [3H]CP-55940 from human CB2 receptor expressed in HEK293 cell membranes. Summed up:
(§1)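 Competition binding against [3H]CP-55,940. CB1 came from rat brain membranes, and CB2 from membranes of HEK293 cells expressing mouse or human CB2. Curves were fitted by nonlinear regression to give IC50, and Ki was calculated from IC50. Each experiment was run in triplicate, and Ki values come from a single experiment.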

A further experiment concerns the target Cannabinoid receptor 1 (Rattus norvegicus, UniProt P20272). The experiment is described as follows: Displacement of [3H]CP-55940 from CB1 receptor in rat brain. The class given is tissue-based. The method in brief:
as §1
Background: Loss of bound radioactivity is the signal in a displacement assay; it reports binding, not function.

Experiment [2] has as its target Cannabinoid receptor 2 (Mus musculus, UniProt P47936). In words: Displacement of [3H]CP-55940 from mouse CB2 receptor expressed in HEK293 cell membranes. The method in brief: as §1

Sequence of Cannabinoid receptor 2 (Homo sapiens, UniProt P34972) (P34972 whole entry): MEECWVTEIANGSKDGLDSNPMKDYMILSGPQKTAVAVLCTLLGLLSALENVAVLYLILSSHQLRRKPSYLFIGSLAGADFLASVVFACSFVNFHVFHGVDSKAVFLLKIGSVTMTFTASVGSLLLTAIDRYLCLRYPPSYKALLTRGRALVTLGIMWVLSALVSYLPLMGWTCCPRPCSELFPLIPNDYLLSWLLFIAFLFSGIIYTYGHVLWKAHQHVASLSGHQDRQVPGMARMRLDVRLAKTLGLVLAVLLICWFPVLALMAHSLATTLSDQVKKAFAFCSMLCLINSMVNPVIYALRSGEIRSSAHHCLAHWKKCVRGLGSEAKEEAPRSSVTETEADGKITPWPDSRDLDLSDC
Sequence of Cannabinoid receptor 1 (P20272 whole entry): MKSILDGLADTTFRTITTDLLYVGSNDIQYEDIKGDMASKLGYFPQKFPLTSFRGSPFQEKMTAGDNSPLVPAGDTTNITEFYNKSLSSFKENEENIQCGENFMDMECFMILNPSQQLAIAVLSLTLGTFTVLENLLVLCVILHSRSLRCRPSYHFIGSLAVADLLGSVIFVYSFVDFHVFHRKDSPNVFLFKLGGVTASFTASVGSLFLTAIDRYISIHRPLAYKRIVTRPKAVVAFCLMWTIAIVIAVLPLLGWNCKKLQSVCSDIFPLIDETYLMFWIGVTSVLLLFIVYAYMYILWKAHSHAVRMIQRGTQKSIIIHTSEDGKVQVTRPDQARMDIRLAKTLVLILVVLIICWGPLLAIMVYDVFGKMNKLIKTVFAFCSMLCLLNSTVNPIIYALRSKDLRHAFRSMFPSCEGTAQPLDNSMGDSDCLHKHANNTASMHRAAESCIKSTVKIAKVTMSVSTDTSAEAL
Sequence of Cannabinoid receptor 2 (Mus musculus, UniProt P47936) (P47936 whole entry): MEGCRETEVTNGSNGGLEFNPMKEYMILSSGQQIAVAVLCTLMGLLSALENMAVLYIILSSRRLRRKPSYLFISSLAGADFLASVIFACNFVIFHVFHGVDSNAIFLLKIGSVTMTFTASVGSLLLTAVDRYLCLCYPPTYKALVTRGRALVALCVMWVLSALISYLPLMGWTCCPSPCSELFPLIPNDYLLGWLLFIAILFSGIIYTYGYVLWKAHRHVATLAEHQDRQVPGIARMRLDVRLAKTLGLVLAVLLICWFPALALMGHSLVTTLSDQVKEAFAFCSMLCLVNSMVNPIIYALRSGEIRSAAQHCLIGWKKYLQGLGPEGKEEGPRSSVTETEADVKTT

Turning to `CC1(C)Oc2cc(N3C4CC5CC3CC(C4)O5)cc(O)c2[C@@H]2C[C@H](O)CC[C@H]21`, the results for the Ki on Cannabinoid receptor 2 [1] (read-out: Ki), at Cannabinoid receptor 1 (read-out: Ki) and on Cannabinoid receptor 2 [2] were 1.8 µM, 1.8 µM and 1.2 µM, respectively.

On to `CC1(C)Oc2cc(C(=O)N3C4CC5CC3CC(C4)O5)cc(O)c2[C@@H]2C[C@H](O)CC[C@H]21`, for which the Ki is 20 µM at Cannabinoid receptor 2 [1] (read-out: Ki), “Not Active” at Cannabinoid receptor 1 and 2.5 µM on Cannabinoid receptor 2 [2].

Turning to `CC1(C)Oc2cc(C(=O)N3C4CC5CC3CC(C4)O5)cc(O)c2[C@@H]2C[C@@H](O)CC[C@H]21`, the Ki on Cannabinoid receptor 2 [1] (read-out: Ki) is 25 µM; at Cannabinoid receptor 1 it was “Not Active”; at Cannabinoid receptor 2 [2] it was 8.6 µM.

Take `CC1(C)Oc2cc(C34CC5CC(CC(C5)O3)C4)cc(O)c2[C@@H]2C[C@@H](O)CC[C@H]21`: the values for the inhibitory constant (Ki) on Cannabinoid receptor 2 [1] (read-out: Ki), at Cannabinoid receptor 1 (read-out: Ki) and at Cannabinoid receptor 2 [2] were 1.3 µM, 0.55 µM and 0.54 µM, respectively.

For the molecule `CC1(C)Oc2cc(C(=O)NC34CC5CC(CC(C5)C3)C4)cc(O)c2[C@@H]2C[C@H](O)CC[C@H]21`, the inhibition constant Ki at Cannabinoid receptor 2 [1] (read-out: Ki) was 8.7 µM; on Cannabinoid receptor 1 (read-out: Ki), 80 µM; at Cannabinoid receptor 2 [2], 0.5 µM.

As for `CC1(C)Oc2cc(C(=O)NC3C4CC5CC(C4)CC3C5)cc(O)c2[C@@H]2C[C@@H](O)CC[C@H]21` (some centres undefined), the inhibitory constant (Ki) came to 15 µM at Cannabinoid receptor 2 [1] (read-out: Ki), 100 µM on Cannabinoid receptor 1 (read-out: Ki) and 3.7 µM on Cannabinoid receptor 2 [2].

For `CC1(C)Oc2cc(CN3C4CC5CC3CC(C4)O5)cc(O)c2[C@@H]2C[C@H](O)CC[C@H]21`, the Ki was 15 µM on Cannabinoid receptor 2 [1] (read-out: Ki), 10 µM at Cannabinoid receptor 1 (read-out: Ki) and 8.7 µM at Cannabinoid receptor 2 [2].

Take `CC1(C)Oc2cc(CN3C4CC5CC3CC(C4)O5)cc(O)c2[C@@H]2C[C@@H](O)CC[C@H]21`: the figures for the inhibition constant (Ki) on Cannabinoid receptor 2 [1] (read-out: Ki), on Cannabinoid receptor 1 (read-out: Ki) and at Cannabinoid receptor 2 [2] were 5 µM, 125 µM and 7.5 µM, respectively.

With `CC1(C)Oc2cc(N3C4CC5CC3CC(C4)O5)cc(O)c2[C@@H]2C[C@@H](O)CC[C@H]21`, the Ki at Cannabinoid receptor 2 [1] (read-out: Ki) was 14.9 µM; on Cannabinoid receptor 1 (read-out: Ki) it was 22.4 µM; at Cannabinoid receptor 2 [2], 17 µM.

Regarding `CC1=CC[C@@H]2[C@@H](C1)c1c(O)cc(C34CC5CC(CC(C5)C3)C4)cc1OC2(C)C`, on Cannabinoid receptor 2 [1] (hek293), the inhibition constant Ki result is given as “Not Active”.

In the case of `CC1(C)Oc2cc(CNC34CC5CC(CC(C5)C3)C4)cc(O)c2[C@@H]2C[C@H](O)CC[C@H]21`, the Ki turned out to be 10 µM at Cannabinoid receptor 2 [1] (read-out: Ki), 150 µM on Cannabinoid receptor 1 (read-out: Ki) and 0.5 µM at Cannabinoid receptor 2 [2].

Turning to `CC1(C)Oc2cc(CNC3C4CC5CC(C4)CC3C5)cc(O)c2[C@@H]2C[C@@H](O)CC[C@H]21` (some centres undefined), the inhibitory constant (Ki) was 25 µM on Cannabinoid receptor 2 [1] (read-out: Ki), “Not Active” on Cannabinoid receptor 1 and 7.5 µM on Cannabinoid receptor 2 [2].

On to `CC1(C)Oc2cc(CNC3C4CC5CC(C4)CC3C5)cc(O)c2[C@@H]2C[C@H](O)CC[C@H]21` (some centres undefined), for which the results for the Ki at Cannabinoid receptor 2 [1] (read-out: Ki), at Cannabinoid receptor 1 (read-out: Ki) and on Cannabinoid receptor 2 [2] were 20 µM, 150 µM and 6.2 µM, respectively.

With `CC1(C)Oc2cc(C(=O)NC34CC5CC(CC(C5)C3)C4)cc(O)c2[C@@H]2C[C@@H](O)CC[C@H]21`, the Ki on Cannabinoid receptor 2 [1] (read-out: Ki) turned out to be 35 µM; on Cannabinoid receptor 1 (read-out: Ki), 375 µM; on Cannabinoid receptor 2 [2], 7.5 µM.

Regarding `CC1(C)Oc2cc(C(=O)NC3C4CC5CC(C4)CC3C5)cc(O)c2[C@@H]2C[C@H](O)CC[C@H]21` (some centres undefined), the Ki at Cannabinoid receptor 2 [1] (read-out: Ki) amounted to 2.7 µM; on Cannabinoid receptor 1 (read-out: Ki), 15 µM; at Cannabinoid receptor 2 [2] it was 1.2 µM.

As to `CC1(C)Oc2cc(C34CC5CC(CC(C5)O3)C4)cc(O)c2[C@@H]2C[C@H](O)CC[C@H]21`, the Ki is 0.019 µM at Cannabinoid receptor 2 [1] (read-out: Ki), 0.023 µM on Cannabinoid receptor 1 (read-out: Ki) and 0.018 µM on Cannabinoid receptor 2 [2].

Take `CC1(C)Oc2cc(CNC34CC5CC(CC(C5)C3)C4)cc(O)c2[C@@H]2C[C@@H](O)CC[C@H]21`: the inhibition constant (Ki) was found to be 25 µM at Cannabinoid receptor 2 [1] (read-out: Ki), 100 µM on Cannabinoid receptor 1 (read-out: Ki) and 5 µM at Cannabinoid receptor 2 [2].
